“And” between values parts separate entries of the source, which are not always exact repeats. Identical values can stand only once. “Also recorded” adds a separate entry of the source.

Broadly, the LOAEL is the lowest tested level that showed an adverse finding. By NOAEL is commonly meant the highest dose or exposure tested at which no adverse effect was seen. As a reminder, the IC50 is the midpoint of a concentration-inhibition curve.

In series [1] the test system is mouse fibroblast C3H/M2 cells. To be noted: ref Pfau etal., 1999, cited from earlier work; for Malignant transformation: in the presence of rat-liver S9; for Cell transformation: without metabolic activation.
Series [2] relates to Salmonella Typhimurium TA98. Put plainly: Bacterial reverse mutation test. Type of series: cell-based. The settings on record: for Induction of revertant colonies compared with vehicle control: absence of metabolic activation; for Induction of revertants: presence of S9.
In series [3] the test system is Balb/c 3T3 clone A31-1-1 cells. Put plainly: BALB/c 3T3 cell transformation assay. It is filed as cell-based. To be noted: for Induction of foci / cell transformation: concentrations of up to 50 µM.
The nature of series [4]: Stability of MelQx-M1 under Ames assay conditions. Type of series: in vitro ADME. To be noted: 10% rat liver S9, 1 µM, 30 min, 37 °C. For orientation: The Ames test uses bacterial strains that need an amino acid and regain growth without it when mutated back.
The test system of series [5] is human colon epithelial cells (HCEC). Briefly: Cytotoxicity, CellTiter-Glo luminescent cell viability assay. Type of series: cell-based. To be noted: for LOAEL / NOAEL / BMD5 / BMD10 / BMDU5 / BMDL10 / BMDL5 / BMDU10 / IC50: 24 h; for BMD5: 5% benchmark dose; for BMD10: 10% benchmark dose; for BMDU5: highest benchmark dose upper bound, Hill models; for BMDU5 / BMDL5: 5% response; for BMDL10: lower bound; for BMDL10 / BMDU10: 10% response; for BMDL5: lowest benchmark dose lower bound, exponential models; for BMDU10: upper bound; for IC10 (95% CI): mean of 3 experiments; for IC50: Homo sapiens, read-out: IC50 (95% CI). In general terms: ATP-based viability assays read luminescence as a measure of living cells.

For another series, the system named is rat intestinal tissues. The settings on record: ref Nicken etal., 2015; cited from earlier work.
For series [6], the system named is bacteria. Briefly: Ames test. Type of series: cell-based. To be noted: 1 µg/plate, expectation of the authors.
Series [7] has as its system bacteria. To be noted: cited from earlier work; for Mutagenic activity: 1 µg/plate, similar experimental conditions, ref Vanhaecke etal., 2008b.
The test system of another series is BALB/c 3T3 cells. To be noted: non-cytotoxic concentrations; ref Nicken etal., 2015; cited from earlier work.
Series [8] has as its system complex human gut microbiota. Briefly: MelQx transformation by complex human colon microbiota. Type of series: in vitro ADME. To be noted: absence of glycerol, 100 μM MelQx, 37 °C, 72 h. An outline of the steps:
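Faecal microbiota from a healthy person were immobilised in gellan-xanthan gel beads under strict anaerobiosis and inoculated (30% v/v) into a proximal-colon reactor (37 °C, pH 5.7). It was linked to a distal-colon reactor (37 °C, pH 6.8). PC and DC effluents seeded triplicate mYCFA batch fermentations. Supernatants were alkalinised with Na2CO3, extracted thrice with ethyl acetate, concentrated and analysed by LC-ESI-MS2.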

Another series has as its system L. rossiae DSM 15184. Put plainly: Microbial MelQx transformation in mYCFA with glycerol. It is filed as in vitro ADME, Lactobacillus rossiae. To be noted: 100 µM MelQx, anaerobic, 37 °C, 3 days.
Another series has as its system L. reuteri ATCC 55730. Described as above. Type of series: in vitro ADME, Lactobacillus reuteri. To be noted: 100 µM MelQx, anaerobic, 37 °C, 3 days.
Series [9] deals with human colon epithelial cells from a different origin. To be noted: in presence of sulfotransferases; ref Herbst etal. (2006); cited from earlier work.
Setting [10] is: +S9, dose 0.08 µM (0.01 µg/plate).
The mark [11] stands for this setting: +S9, dose 0.2 µM (0.23 µM in text; 0.03 µg/plate MelQx, 0.04 MelQx-M1).
The mark [12] stands for this setting: +S9, dose 0.8 µM (0.11 µg/plate MelQx, 0.13 MelQx-M1).
Where [13] appears, read: +S9, dose 2.3 µM (0.32 µg/plate MelQx, 0.40 MelQx-M1).
Setting [14] is: +S9, dose 7.7 µM (1.1 µg/plate MelQx, 1.3 MelQx-M1).
The mark [15] stands for this setting: −S9, dose 0.08 µM (0.01 µg/plate).
The mark [16] stands for this setting: −S9, dose 0.2 µM (0.03 µg/plate MelQx, 0.04 MelQx-M1).
Where [17] appears, read: −S9, dose 0.8 µM (0.11 µg/plate MelQx, 0.13 MelQx-M1).
Setting [18] is: −S9, dose 2.3 µM (0.32 µg/plate MelQx, 0.40 MelQx-M1).
The mark [19] stands for this setting: −S9, dose 7.7 µM (1.1 µg/plate MelQx, 1.3 MelQx-M1).
Setting [20] is: 0.1 µM, 72 h exposure, n = 9–10.
Setting [21] is: 0.5 µM, 72 h exposure, n = 9–10.
Setting [22] is: −S9, dose 5 µg/plate, positive control.

Consider `Cn1c(N)nc2c3cccnc3ccc21` [IQ, 2-amino-3-methylimidazo[4,5-f]quinoline], for which, in series [1], the Malignant transformation entry is recorded as “all induced malignant transformation” and the Cell transformation entry is recorded as “none of the HCAs induced cell transformation”.
`Cc1cnc2ccc3c(c2n1)N1CCC(O)N=C1N3C` (stereo not drawn) [MelQx-M1, 9-hydroxyl-2,7-dimethyl-7,9,10,11-tetrahydropyrimido[2′,1′:2,3]imidazo[4,5-f]quinoxaline]: the Mutagenic activity in series [2] (setting [10]) was 44 ± 1 revertants/plate; in series [2] (setting [11]), 66 ± 5 revertants/plate; in series [2] (setting [12]) it was 182 ± 13 revertants/plate; in series [2] (setting [13]), 358 ± 4 revertants/plate; in series [2] (setting [14]) it was 770 ± 7 revertants/plate; in series [2] (+S9, dose 23 µM (4.0 µg/plate)), 1000 ± 20 revertants/plate. The Mutagenic activity in series [2] (+S9, dose 77–769 µM (14–135 µg/plate)) is more than 1500 revertants/plate; in [2] (setting [15]) it was 21 ± 1 revertants/plate; in [2] (setting [16]), 21 ± 1 revertants/plate; in series [2] (setting [17]), 21 ± 1 revertants/plate; in [2] (setting [18]), 22 ± 2 revertants/plate; in series [2] (setting [19]), 31 ± 2 revertants/plate. For the same molecule, the Mutagenic activity in [2] (−S9, dose 23 µM (4.0 µg/plate)) is on record as 32 ± 3 revertants/plate; in series [2] (−S9, dose 77–769 µM (14–135 µg/plate)) it was 41–54 revertants/plate. In addition, the “Induction of revertant colonies compared with vehicle control” value in series [2] is reported as “did not induce a significantly higher number of revertant colonies”. In addition, the “Mutagenic activity relative to MelQx in terms of revertants/plate” value in series [2] (after microbial transformation of MelQx to MelQx-M1) is 3%–26%. Moreover, the Induction of revertants result in series [2] is “induced a significant and concentration-dependent increase of the number of revertants”. The “Number of foci per plate” value is recorded as 1.1 ± 1.2 in series [3] (setting [20]); 0.1 ± 0.3 in series [3] (setting [21]); 0.5 ± 0.7 in series [3] (1 µM, 72 h exposure, n = 9–10); 0.1 ± 0.3 in series [3] (2 µM, 72 h exposure, n = 9–10); 0.1 ± 0.3 in series [3] (3 µM, 72 h exposure, n = 9–10); 0.2 ± 0.4 in [3] (4 µM, 72 h exposure, n = 9–10). Further, the “Number of foci per plate” value in series [3] (5 µM, 72 h exposure, n = 9–10) is reported as 0 ± 0; in [3] (6 µM, 72 h exposure, n = 9–10), 0.6 ± 0.8; in series [3] (7 µM, 72 h exposure, n = 9–10), 0.7 ± 1.5; in series [3] (10 µM, 72 h exposure, n = 9–10) it was 1.4 ± 2.2; in series [3] (50 µM, 72 h exposure, n = 9–10) it was 0 ± 0. Further, the “Induction of foci / cell transformation” value in series [3] was “neither MelQx nor MelQx-M1 induced a significant amount of foci; also recorded: no detectable cell transformation”. Moreover, the “Stability in the presence of S9” value in series [4] is recorded as “generation of small amounts of MelQx as a decomposition product”. Besides, the lowest-observed-adverse-effect level (LOAEL) in [5] was determined as 350 µM. Also, the NOAEL in series [5] is listed as 200 µM. This molecule also registered a BMD5 in series [5] of 262.2 µM. Further, the BMD10 in series [5] worked out at 334.6 µM. Also, the BMDU5 in [5] was 334 µM and 333.7 µM. The BMDL10 in series [5] is reported as 272.8 µM. Moreover, the BMDL5 in series [5] is 204 µM and 204.1 µM. For the same molecule, in [5], the BMDU10 is listed as 366.1 µM. Also, the “IC10 (95% CI)” value in [5] (24 h exposure) is listed as 316 (285–351) µM. Moreover, the IC50 in series [5] was determined as 617 µM.
In [2] (setting [22]), `O=[N+]([O-])c1ccc2c(c1)Cc1ccccc1-2` [2-nitrofluorene, 2-Nitrofluorene] yielded a Mutagenic activity of 616 ± 18 revertants/plate.
On to `C[n+]1c2n(c3ncc(-c4ccccc4)cc31)CCC(O)N2.[Cl-]` (stereo not drawn) [PhIP-M1, 7-hydroxy-5-methyl-3-phenyl-6,7,8,9-tetrahydropyrido[3’,2’:4,5]imidazo[1,2-a]pyrimidin-5-ium chloride], for which, in the series with rat intestinal tissues, the Cytotoxicity result is reported as “not being cytotoxic”. The Expected mutagenic activity with bacteria [6] was determined as 50 revertants/µg. Moreover, the Mutagenic activity with bacteria [7] is 46 ± 2 revertants/µg. In the series with BALB/c 3T3 cells, the “Malignant transformation of BALB/c 3T3 cells” value is on record as “did not induce malignant transformation; also recorded: does not induce cell transformation”.
In the case of `Cn1c(N)nc2ncc(-c3ccccc3)cc21` [PhIP, 2-amino-1-methyl-6-phenylimidazo[4,5-b]pyridine], in series [1], the Malignant transformation result is “all induced malignant transformation” and the Cell transformation entry was “none of the HCAs induced cell transformation”. Moreover, the Mutagenic activity with bacteria [7] is reported as 1700 revertants/µg.
On to `Cc1ccc2cc3c(ccc4ccccc43)c3c2c1CC3` [3-methylcholanthrene], for which, in [3] (15 µM, positive control), the “Number of foci per plate” value was “Medium (control), 0.1% DMSO, 15 µM 3-methylcholanthrene (MCA, positive control) induced 0.2 ± 0.4, 0 ± 0, and 14.1 ± 4.5 foci per plate, respectively. NT, not tested in this study. Data are displayed as mean ± SD (n = 9–10)”.
As for `Cc1cnc2ccc3c(nc(N)n3C)c2n1` [MelQx, 2-Amino-3,8-dimethylimidazo[4,5-f]quinoxaline], the Mutagenic activity in series [2] (setting [10]) is given as 352 ± 4 revertants/plate; in series [2] (setting [11]), 980 ± 20 revertants/plate; in series [2] (setting [12]), 1264 ± 38 revertants/plate; in [2] (setting [13]), 1449 ± 132 revertants/plate; in [2] (setting [14]), more than 1500 revertants/plate; in series [2] (+S9, dose 23–769 µM (3.2–107 µg/plate)), more than 1500 revertants/plate. The Mutagenic activity is reported as 23 ± 1 revertants/plate in series [2] (setting [15]); 21 ± 2 revertants/plate in series [2] (setting [16]); 20 ± 1 revertants/plate in series [2] (setting [17]); 21 ± 1 revertants/plate in series [2] (setting [18]); 20 ± 1 revertants/plate in [2] (setting [19]); 21–22 revertants/plate in series [2] (−S9, dose 23–769 µM (3.2–107 µg/plate)). Further, the “Induction of revertant colonies compared with vehicle control” value in [2] was “did not induce a significantly higher number of revertant colonies”. Also, in series [2], the Induction of revertants entry was “induced a significant and concentration-dependent increase of the number of revertants”. Further, the “Number of foci per plate” value is recorded as 0.1 ± 0.3 in [3] (setting [20]); 0.5 ± 0.7 in series [3] (setting [21]); 0.1 ± 0.3 in series [3] (5 µM, 72 h exposure, n = 9–10); 0.6 ± 0.7 in series [3] (10 µM, 72 h exposure, n = 9–10); 0.6 ± 1.2 in series [3] (50 µM, 72 h exposure, n = 9–10). The “Induction of foci / cell transformation” value in series [3] is “neither MelQx nor MelQx-M1 induced a significant amount of foci; also recorded: no detectable cell transformation”. Also, in [8], the “Transformation of MelQx to MelQx-M1” value is given as “no transformation”. This molecule also had an LOAEL in series [5] of 50 µM. Also, the NOAEL in series [5] was determined as 10 µM. The molecule also yielded a BMD5 in series [5] of 26.5 µM. In addition, the BMD10 in series [5] worked out at 55.2 µM. This molecule came in with a BMDU5 in [5] of 55.8 µM. In [5], this molecule returned a BMDL10 of 8.8 µM. This molecule gave a BMDL5 in series [5] of 4.1 µM. Also, the BMDU10 in series [5] came out at 87.6 µM. For the same molecule, the “Concentrations that reduced cell viability” value in series [5] (24 h exposure) is listed as not below 50 µM. In series [5] (24 h exposure), the “IC10 (95% CI)” value is 52 (31–87) µM. In series [5], the IC50 is 272 µM. In addition, the “Transformation efficiency on the basis of peak area (LC-ESI-MS2)” value in the series on L. rossiae DSM 15184 is 72% ± 1.5%; with L. reuteri ATCC 55730, 87% ± 0.9%. In addition, the Malignant transformation result in [1] was “all induced malignant transformation”. In [1], the Cell transformation entry was “none of the HCAs induced cell transformation”. For the same molecule, the “Mutagenicity relative to PhIP” value with bacteria [7] (Ames test, ref Pfau etal., 1999) is given as “about 10 times”.
For the molecule `Cn1c(NO)nc2ncc(-c3ccccc3)cc21` [N-OH-PhIP, 2-hydroxyamino-1-methyl-6-phenylimidazo[4,5-b]pyridine], in series [9], the Malignant transformation result was “induced malignant transformation”.
As to `Nc1ccc([N+](=O)[O-])cc1N` [4-NPD, 4-nitro-o-phenylenediamine], in series [2] (setting [22]), the Mutagenic activity amounted to 695 ± 5 revertants/plate.

These data come from publication PMC5837702 (Toxicological Sciences, 2017).
